Measurements: ChEMBL document CHEMBL1152740, “Synthesis and pharmacological activities of some sesquiterpene quinones and hydroquinones” (Bioorg Med Chem, 2009)
Values after ≈ are worked out from the molar mass of the structure shown. Active and inactive are the calls of the source. The rule behind the calls is not given here.

What was measured:
K562 = test: Antiproliferative activity against human K562 cells; type: functional
Method in brief: (§1)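 GI50 or CC50 values were read from mean dose-response curves, with 4 parallels per concentration.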

HeLa = test: Cytotoxicity against human HeLa cells; type: functional; method in brief: as §1
L929 = test: Antiproliferative activity against mouse L929 cells; type: cell-based; method in brief: as §1
Neutrophil = test: Inhibition of serum-opsonized zymosan-stimulated ROS production in bovine neutrophils by luminol-dependent chemiluminescence assay; type: functional, cell-based; settings: Bos taurus
[1] = target: Dehydrogenase/reductase SDR family member 9 (Homo sapiens) (UniProt Q9BPW9); test: Inhibition of 3alpha-HSD
HepG2 = test: Growth inhibition of human HepG2 cells; type: functional; method in brief: as §1
[2] = Growth inhibition of human HM02 cells; type: functional; method in brief: as §1
MCF7 = test: Growth inhibition of human MCF7 cells; type: functional; method in brief: as §1
[3] = target: T1, Prostaglandin G/H synthase 2 (Homo sapiens, UniProt P35354)
T1 sequence (P35354 whole entry): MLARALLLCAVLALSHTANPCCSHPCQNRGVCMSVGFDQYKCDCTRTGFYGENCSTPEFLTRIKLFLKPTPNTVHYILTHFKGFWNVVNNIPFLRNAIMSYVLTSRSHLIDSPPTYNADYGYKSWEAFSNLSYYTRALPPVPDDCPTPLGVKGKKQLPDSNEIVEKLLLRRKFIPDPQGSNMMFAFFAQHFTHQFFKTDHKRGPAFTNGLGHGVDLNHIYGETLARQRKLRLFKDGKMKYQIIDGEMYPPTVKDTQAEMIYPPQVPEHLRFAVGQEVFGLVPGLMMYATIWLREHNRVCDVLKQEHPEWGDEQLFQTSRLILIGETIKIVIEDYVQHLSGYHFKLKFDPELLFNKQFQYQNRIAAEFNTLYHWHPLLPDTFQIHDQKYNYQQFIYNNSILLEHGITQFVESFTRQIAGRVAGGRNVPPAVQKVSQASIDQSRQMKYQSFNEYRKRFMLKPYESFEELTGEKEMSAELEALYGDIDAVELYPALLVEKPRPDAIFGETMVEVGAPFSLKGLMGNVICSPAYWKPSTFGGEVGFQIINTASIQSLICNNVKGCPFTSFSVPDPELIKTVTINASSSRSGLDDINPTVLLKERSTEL

Dehydrogenase/reductase SDR family member 9 (Homo sapiens), sequence (Q9BPW9 whole entry): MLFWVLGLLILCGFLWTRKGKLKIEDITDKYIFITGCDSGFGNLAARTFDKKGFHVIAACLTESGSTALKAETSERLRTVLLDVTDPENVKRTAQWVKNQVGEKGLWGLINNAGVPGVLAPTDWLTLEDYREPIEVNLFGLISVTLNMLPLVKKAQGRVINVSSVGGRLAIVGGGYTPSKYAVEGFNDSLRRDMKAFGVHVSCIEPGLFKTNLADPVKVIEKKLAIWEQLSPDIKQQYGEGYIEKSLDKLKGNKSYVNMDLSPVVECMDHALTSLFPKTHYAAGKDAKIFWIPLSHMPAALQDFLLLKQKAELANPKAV

Row | Structure (SMILES) | GI50 (K562) [µM] | Activity [1] | GI50 (HepG2) [µg/mL] | GI50 (MCF7) [µg/mL] | CC50 (HeLa) [µM] | GI50 (L929) [µM] | Activity (Neutrophil) | GI50 [2] [µg/mL] | IC50 [3] [µM]
1 | C=C1CC[C@@H]2C(C)(C)CCC[C@@]2(C)[C@@H]1CC1=CC(=O)C=CC1=O | – | – | – | – | – | – | Active | – | –
2 | C=C1CC[C@@H]2C(C)(C)CCC[C@@]2(C)[C@@H]1Cc1cc(O)ccc1O | – | Active | – | – | – | – | Active | – | –
3 | CC1=CC[C@@H]2C(C)(C)CCC[C@@]2(C)[C@@H]1CC1=CC(=O)C=CC1=O | – | Active | – | – | – | – | Active | – | –
4 | CC1=CC[C@@H]2C(C)(C)CCC[C@@]2(C)[C@@H]1Cc1cc(O)ccc1O | – | – | – | – | – | – | Active | – | –
5 | CC1=CC[C@H]2C(C)(C)CCC[C@]2(C)[C@H]1/C=C1\C=C2OCOC2=CC1=O (racemic) | 3.5 | Active | – | – | 7.4 | 6.2 | – | – | –
6 | COc1ccc(O)c(O)c1/C=C1\[C@@H](C)CC[C@H]2C(C)(C)CCC[C@]12C (racemic) [(+/-)-WIEDENDIOL B] | 35.8 | Active | – | – | 38.1 | 63.1 | – | – | 0.7
7 | COc1c(C[C@H]2C(C)=CC[C@H]3C(C)(C)CCC[C@]23C)cc2c(c1C=O)OCO2 (racemic) [PROTECTED SIPHONODICTYAL C] | 21.1 | Active | – | – | 41.4 | 24 | – | – | –
8 | C=C1CC[C@H]2C(C)(C)CCC[C@]2(C)[C@H]1/C=C1\C=C2OCOC2=CC1=O (racemic) [SESQUITERPENE CYCLOHEXADIENONE] | 6.2 | – | – | – | 20.6 | 12.9 | – | – | –
9 | COc1ccc(O)c(O)c1C[C@@]1(C)C2=C(CC[C@@H]1C)C(C)(C)CCC2 (racemic) [SESQUITERPENE HYDROQUINONE] | 25.6 | – | – | – | 41.3 | 59.9 | – | – | –
10 | COc1cccc2c1C(=O)c1c(O)c3c(c(O)c1C2=O)C[C@@](O)(C(=O)CO)C[C@@H]3O[C@H]1C[C@H](N)[C@H](O)[C@H](C)O1 [DOXORUBICIN] | 1 | – | – | – | 2 | 1.2 | – | – | –

More lines, main results first:

Row | GI50 (K562) [µM] | Activity [1] | GI50 (HepG2) [µg/mL] | GI50 (MCF7) [µg/mL] | Structure (SMILES) | CC50 (HeLa) [µM] | GI50 (L929) [µM] | Activity (Neutrophil) | GI50 [2] [µg/mL] | IC50 [3] [µM]
11 | 20.7 | – | – | – | COC1=CC(=O)C(OC)=C(/C=C2\[C@@H](C)CC[C@H]3C(C)(C)CCC[C@]23C)C1=O | 75.3 | 41.6 | – | – | –
12 | 8.4 | Active | 6 (≈ 16.7 µM) | 2.4 (≈ 6.69 µM) | C=C1CC[C@@H]2C(C)(C)CCC[C@@]2(C)[C@@H]1CC1=C(O)C(=O)C=C(OC)C1=O (racemic) | 72.1 | 20.9 | – | 5.3 (≈ 14.8 µM) | –
13 | 6.1 | – | – | – | COC1=CC(=O)C(O)=C(C[C@@]2(C)C3=C(CC[C@@H]2C)C(C)(C)CCC3)C1=O (racemic) | 62.3 | 14 | – | – | –
14 | 13.4 | Active | 3.6 (≈ 10 µM) | 2.6 (≈ 7.25 µM) | COC1=CC(=O)C(O)=C(/C=C2\[C@@H](C)CC[C@H]3C(C)(C)CCC[C@]23C)C1=O (racemic) | 75.1 | 27.1 | – | 3.1 (≈ 8.65 µM) | –
15 | 26.6 | Active | – | – | COC1=CC(=O)C(=O)C(C[C@@]2(C)C3=C(CC[C@@H]2C)C(C)(C)CCC3)=C1OC (racemic) | 61.3 | 73.4 | – | – | –
